One data set has as its target CYP3A4 (Homo sapiens, UniProt P08684). Kind of data set: Drug metabolism assessed as unchanged drug level in baculovirus-infected Sf9 cell microsomes expressing human recombinant CYP3A4 at 10 uM after 30 mins by LC-RAM-MS analysis. In kind it is ADME. Particulars: read-out: Drug metabolism. The method in brief:
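Microsomes from baculovirus-infected Sf9 cells expressing recombinant human CYP3A4 with CYP450 reductase (50 pmol/mL) incubated in duplicate with 10 µM [14C]BIIB021 (0.5 µCi/mL) in 100 mM potassium phosphate pH 7.4. Reaction started with 1 mM NADPH (final), run 30 min at 37°C with gentle shaking, stopped with ice-cold acetonitrile containing 0.1% formic acid, centrifuged, and supernatant analysed by LC-MS.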

Data set [1] has as its system Liver microsome. Kind of data set: Drug metabolism in human liver microsomes assessed as CF2246 metabolite formation at 10 uM […] by LC-RAM-MS analysis in presence of anti-CYP2B6 monoclonal antibody. It is filed as ADME. Summed up: (§1)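 All components except substrate and NADPH were preincubated 15 min on ice, then 5 min at 37°C. Substrate and NADPH were added and incubated 60 min at 37°C. Incubations without antibody served as positive controls.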

Data set [2] concerns Liver microsome. Kind of data set: Drug metabolism in human liver microsomes assessed as CF2246 metabolite formation at 10 uM after […] by LC-RAM-MS analysis in presence of anti-CYP2D6 monoclonal antibody. In kind it is ADME. The method in brief: as §1
The subject of data set [3] is Liver microsome. Kind of data set: Drug metabolism in human liver microsomes assessed as CF2246 metabolite formation at 10 uM after […] by LC-RAM-MS analysis in presence of anti-CYP2E1 monoclonal antibody. It is filed as ADME. The method in brief:
as §1

Data set [4] is described as follows: Drug metabolism in human liver cytosol assessed as CF2483 metabolite formation at 10 uM after 30 mins by LC-RAM-MS analysis. It is filed as ADME, tissue-based. Particulars: 0.5 h. The method in brief:
(§2)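 Human liver cytosol (1 mg/mL protein) incubated with 10 µM [14C]BIIB021 (0.5 µCi/mL) in 100 mM phosphate buffer, pH 7.4, for 30 min. Reaction quenched with ice-cold acetonitrile, then centrifuged 10 min at 4°C, and supernatant analysed by LC-MS. Where used, inhibitors (isovanillin 100 µM, menadione 100 µM, allopurinol 100 µM, raloxifene 50 µM) were preincubated in cytosol 10 min at 37°C before substrate addition.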

Data set [5] is described as follows: Drug metabolism in human liver cytosol assessed as CF2483 metabolite formation at 10 uM after 30 mins by LC-RAM-MS analysis in presence of xanthine oxidase inhibitor allopurinol. In kind it is ADME. The settings on record: 0.5 h. The method in brief: as §2
A short description of data set [6]: Drug metabolism in human liver cytosol assessed as CF2483 metabolite formation at 10 uM after 30 mins by LC-RAM-MS analysis in presence of aldehyde oxidase inhibitor isovanillin. The settings on record: 0.5 h. In kind it is ADME. The method in brief: as §2
Data set [7] is described as follows: Drug metabolism in human liver cytosol assessed as CF2483 metabolite formation at 10 uM after 30 mins by LC-RAM-MS analysis in presence of aldehyde oxidase inhibitor menadione. In kind it is ADME. The settings on record: 0.5 h. The method in brief: as §2
Data set [8] in a line: Drug metabolism in human liver cytosol assessed as CF2483 metabolite formation at 10 uM after 30 mins by LC-RAM-MS analysis in presence of aldehyde oxidase inhibitor raloxifene. In kind it is ADME. Particulars: 0.5 h. Summed up:
as §2

Data set [9] relates to Liver microsome. Kind of data set: Drug metabolism in human liver microsomes assessed as CF3785 metabolite formation at 10 uM […] by LC-RAM-MS analysis in presence of anti-CYP1A2 monoclonal antibody. In kind it is ADME. Summed up: as §1
Data set [10] concerns Liver microsome. Kind of data set: Drug metabolism in human liver microsomes assessed as CF3785 metabolite formation at 10 uM […] by LC-RAM-MS analysis in presence of anti-CYP2A6 monoclonal antibody. In kind it is ADME. The method in brief: as §1
Data set [11] deals with Liver microsome. Kind of data set: Drug metabolism in human liver microsomes assessed as CF3785 metabolite formation at 10 uM […] by LC-RAM-MS analysis in presence of anti-CYP2B6 monoclonal antibody. In kind it is ADME. The method in brief: as §1
Data set [12] concerns Liver microsome. Kind of data set: Drug metabolism in human liver microsomes assessed as CF3785 metabolite formation at 10 uM […] by LC-RAM-MS analysis in presence of anti-CYP2D6 monoclonal antibody. It is filed as ADME. Summed up: as §1
The test system of data set [13] is Liver microsome. Kind of data set: Drug metabolism in human liver microsomes assessed as CF3785 metabolite formation at 10 uM […] by LC-RAM-MS analysis in presence of anti-CYP2E1 monoclonal antibody. In kind it is ADME. The method in brief: as §1
For data set [14], the system named is Liver microsome. Kind of data set: Drug metabolism in human liver microsomes assessed as CF2246 metabolite formation at 10 uM […] by LC-RAM-MS analysis in presence of anti-CYP2C19 monoclonal antibody. It is filed as ADME. Summed up: as §1
For data set [15], the system named is Liver microsome. Kind of data set: Drug metabolism in human liver microsomes assessed as CF2246 metabolite formation at 10 uM after […] by LC-RAM-MS analysis in presence of anti-CYP3A4 monoclonal antibody. In kind it is ADME. Summed up: as §1
Data set [16] relates to Liver microsome. Kind of data set: Drug metabolism in human liver microsomes assessed as CF2246 metabolite formation at 10 uM […] by LC-RAM-MS analysis in presence of anti-CYP1A2 monoclonal antibody. It is filed as ADME. Summed up:
as §1

In data set [17] the test system is Liver microsome. Kind of data set: Drug metabolism in human liver microsomes assessed as CF2246 metabolite formation at 10 uM after […] by LC-RAM-MS analysis in presence of anti-CYP2A6 monoclonal antibody. In kind it is ADME. Summed up:
as §1

The test system of data set [18] is Liver microsome. Kind of data set: Drug level in human liver microsomes treated with [14C]BIIB021 at 10 uM […] by LC-RAM-MS analysis in presence of anti-CYP1A2 monoclonal antibody. In kind it is ADME. The settings on record: 1.5 h.
In data set [19] the test system is Liver microsome. Kind of data set: Drug level in human liver microsomes treated with [14C]BIIB021 at 10 uM after 90 mins by LC-RAM-MS analysis in presence of anti-CYP2A6 monoclonal antibody. The settings on record: 1.5 h. In kind it is ADME.
Data set [20] has as its system Liver microsome. Kind of data set: Drug level in human liver microsomes treated with [14C]BIIB021 at 10 uM after 90 mins by LC-RAM-MS analysis in presence of anti-CYP2B6 monoclonal antibody. It is filed as ADME. The settings on record: 1.5 h.
In data set [21] the test system is Liver microsome. Kind of data set: Drug level in human liver microsomes treated with [14C]BIIB021 at 10 uM after 90 mins by LC-RAM-MS analysis in presence of anti-CYP2D6 monoclonal antibody. In kind it is ADME. The settings on record: 1.5 h.
Data set [22] concerns Liver microsome. Kind of data set: Drug level in human liver microsomes treated with [14C]BIIB021 at 10 uM […] by LC-RAM-MS analysis in presence of anti-CYP2E1 monoclonal antibody. It is filed as ADME. The settings on record: 1.5 h.
Data set [23] can be described thus: Drug level in human liver cytosol treated with [14C]BIIB021 at 10 uM after 30 mins by LC-RAM-MS analysis. It is filed as ADME, tissue-based. The settings on record: 0.5 h. The method in brief:
as §2

Data set [24] is described as follows: Drug level in human liver cytosol treated with [14C]BIIB021 at 10 uM after 30 mins by LC-RAM-MS analysis in presence of xanthine oxidase inhibitor allopurinol. It is filed as ADME, tissue-based. Particulars: 0.5 h. The method in brief: as §2
In data set [25] the test system is Liver microsome. Kind of data set: Drug level in human liver microsomes treated with [14C]BIIB021 at 10 uM […] by LC-RAM-MS analysis in presence of anti-CYP2C19 monoclonal antibody. The settings on record: 1.5 h. It is filed as ADME.
For data set [26], the system named is Liver microsome. Kind of data set: Drug level in human liver microsomes treated with [14C]BIIB021 at 10 uM after 90 mins by LC-RAM-MS analysis in presence of anti-CYP3A4 monoclonal antibody. In kind it is ADME. The settings on record: 1.5 h.

Chain of CYP3A4 (P08684 whole entry): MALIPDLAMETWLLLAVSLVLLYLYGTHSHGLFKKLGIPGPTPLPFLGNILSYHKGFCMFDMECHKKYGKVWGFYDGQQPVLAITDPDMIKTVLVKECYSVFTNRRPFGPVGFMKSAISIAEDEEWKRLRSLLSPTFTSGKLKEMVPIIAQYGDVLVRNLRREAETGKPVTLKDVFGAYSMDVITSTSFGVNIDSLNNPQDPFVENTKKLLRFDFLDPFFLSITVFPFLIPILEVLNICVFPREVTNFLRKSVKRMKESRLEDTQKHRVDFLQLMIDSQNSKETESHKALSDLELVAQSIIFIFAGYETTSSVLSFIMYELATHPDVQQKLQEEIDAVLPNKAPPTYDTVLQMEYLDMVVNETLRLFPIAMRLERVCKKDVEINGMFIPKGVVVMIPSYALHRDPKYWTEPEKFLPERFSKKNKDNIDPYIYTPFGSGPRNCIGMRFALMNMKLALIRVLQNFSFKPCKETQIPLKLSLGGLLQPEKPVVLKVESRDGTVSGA

`COc1c(C)cnc(Cn2[14cH]nc3c(Cl)nc(N)nc32)c1C`: the remaining at 0.5 h, 10 µM at CYP3A4 turned out to be 70%. Further, the Drug metabolism result with Liver microsome [1] is reported as “metabolite_detected”; in the data set on Liver microsome [2], “metabolite_detected”; in the data set on Liver microsome [3], “metabolite_detected”; in data set [4], “metabolite_detected”; in [5], “metabolite_detected”; in data set [6] it was “metabolite_not_detected”. Moreover, the Drug metabolism result in data set [7] is “metabolite_not_detected”; in data set [8] it was “metabolite_not_detected”; in the data set with Liver microsome [9] it was “metabolite_detected”; in the data set on Liver microsome [10], “metabolite_detected”; with Liver microsome [11] it was “metabolite_detected”; with Liver microsome [12], “metabolite_detected”. Further, the Drug metabolism entry in the data set with Liver microsome [13], with Liver microsome [14], in the data set on Liver microsome [15], in the data set on Liver microsome [16] and in the data set on Liver microsome [17] was “metabolite_detected” in each case.
On to `COc1c(CO)cnc(Cn2cnc3c(Cl)nc(N)nc32)c1C`, for which the Drug metabolism entry in the data set on Liver microsome [18], in the data set with Liver microsome [19], in the data set on Liver microsome [20], with Liver microsome [21] and with Liver microsome [22] was “metabolite_detected” each time.
With `COc1c(C)cnc(Cn2c(O)nc3c(Cl)nc(N)nc32)c1C`, the Drug metabolism entry in [23] and in [24] was “metabolite_detected” in each case.
With `Cc1cnc(Cn2cnc3c(Cl)nc(N)nc32)c(C)c1O`, the Drug metabolism entry with Liver microsome [25], in the data set with Liver microsome [26], in the data set with Liver microsome [18], in the data set with Liver microsome [19], in the data set on Liver microsome [20] and in the data set on Liver microsome [21] was “metabolite_detected” each time. Besides, the Drug metabolism result in the data set with Liver microsome [22] was “metabolite_detected”.

For the origin of these results see ChEMBL document CHEMBL3526132, “In vitro metabolism of BIIB021, an inhibitor of heat shock protein 90, in liver microsomes and hepatocytes of rats, dogs, and humans and recombinant human cytochrome P450 isoforms” (Drug Metab Dispos, 2012).
